Compound activity as filed in PubChem.
Only some compounds are listed: those with a hit (about 4.1% of all), similar ones and a draw of the others.
MrgX1 allo act: positive allosteric modulators of MrgX1, primary screen, HEK293 cells, Fluo-4 calcium flux; Mas-related G-protein coupled receptor member X1 (Homo sapiens), Q96LB2; FDSS; stronger effect = higher value; B-score at 10 µM; 0.63% of 310,000 active; AID 588675, 2011;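 active = plate-corrected calcium response at least 3 library SD above typical, normal starting fluorescence, not activating the receptor alone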;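 note: compound read alongside a low EC10 to EC30 dose of BAM8-22 agonist; peak minus trough fluorescence over baseline measured at the second addition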
Target sequence (Q96LB2 whole entry, looked up): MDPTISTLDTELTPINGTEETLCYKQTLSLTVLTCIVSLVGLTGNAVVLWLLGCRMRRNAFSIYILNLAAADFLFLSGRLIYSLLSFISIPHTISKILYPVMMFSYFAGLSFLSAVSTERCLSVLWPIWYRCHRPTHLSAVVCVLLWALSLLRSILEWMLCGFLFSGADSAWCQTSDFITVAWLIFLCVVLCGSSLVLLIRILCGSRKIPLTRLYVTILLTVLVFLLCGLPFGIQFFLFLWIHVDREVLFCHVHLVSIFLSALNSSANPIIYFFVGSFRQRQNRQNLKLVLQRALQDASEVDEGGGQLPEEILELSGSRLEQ
MrgX1 agonist: agonists of human MrgX1 receptor, primary screen, HEK293 cells, Fluo-4 calcium flux; B-score at 10 µM; AID 588627, 2011; 0.44% of 310,000 active; Fluo-4 calcium fluorescence, agonist mode; stronger effect = higher value; Mas-related G-protein coupled receptor member X1 (Homo sapiens), Q96LB2;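 active = calcium response B-score plate-corrected fluorescence ratio at least 3 library SD, with starting fluorescence B-score inside 5 SD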
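Assay system: MrgX1-expressing HEK293 cells / Amount: fifteen thousand cells per well / Doses: test compound in the initial addition of three / Timing: cells plated overnight, dye loaded 0.5 h 37 °C, 0.5 h room temperature / Technique: kinetic calcium dye fluorescence, Fluo-4 NW / Control set: positive and negative controls per plate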
Kir21 inh: inhibitors of mouse Kir2.1 inward-rectifier potassium channel; B-score at 10 µM; Inward rectifier potassium channel 2 (Mus musculus), P35561; 0.85% of 310,000 active; HEK293-Kir2.1, FluxOR thallium flux fluorescence; stronger effect = lower value;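 active = fluorescence ratio B-score at or below minus 3 SD of library scores, with starting-brightness B-score within 2 SD, cut at about -4.2 in these data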;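 note: channel flux triggered by added potassium and thallium sulfate stimulus; B-score of peak minus minimum fluorescence over baseline after thallium stimulus; more negative B-score means stronger Kir2.1 block with less thallium influx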
MrgX1 antag: antagonists of human MrgX1 receptor, primary screen, HEK293 cells, Fluo-4 calcium flux; AID 588676, 2011; BAM8-22 antagonism; stronger effect = lower value; Mas-related G-protein coupled receptor member X1 (Homo sapiens), Q96LB2; B-score at 10 µM; 1.3% of 310,000 active;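 active = calcium-response B-score plate-corrected more than 3 library SD below zero, starting fluorescence within 5 deviations, no agonist response on first addition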;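 note: peak minus trough fluorescence over baseline after final BAM8-22 challenge near maximal dose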
RGS4 act: RGS4 potentiators or activators, primary screen, cell-based, HEK293 M3R inducible RGS4, calcium flux | 0.92% of 310,000 active | carbachol calcium flux Fluo4; stronger effect = lower value | B-score at 10 µM | AID 463111, 2010;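 active = B-score of the integrated calcium signal more than 4 SD below the library mean, with starting fluorescence not abnormally high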;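 note: negative B-score means reduced calcium response which marks RGS4 activation or potentiation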
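Test system: HEK293 cells with stable M3R and inducible RGS4; also added: carbachol at ECmax as muscarinic agonist stimulus; schedule: dye loading 30 min 37 °C, buffer rest 30 min RT; technique: kinetic calcium fluorescence imaging with Fluo4-AM dye, 2 µM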
RGS4 inh: RGS4 inhibitors, primary screen, cell-based, HEK293 M3R inducible RGS4, calcium flux; Regulator of G-protein signaling 4 (Homo sapiens), P49798; AID 463165, 2010; B-score at 10 µM; 0.45% of 310,000 active; Fluo-4 calcium flux; stronger effect = higher value; triggered by carbachol at its EC20;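 active = B-score, a plate-corrected calcium signal, over three deviations above library mean, with baseline fluorescence within five deviations of library mean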;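 note: RGS4 expression induced by doxycycline in cells with stable M3 receptor; B-score is computed from the integrated fluorescence ratio over baseline after carbachol; higher B-score means a larger calcium signal and so more RGS4 inhibition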
Target sequence (P49798 whole entry, looked up): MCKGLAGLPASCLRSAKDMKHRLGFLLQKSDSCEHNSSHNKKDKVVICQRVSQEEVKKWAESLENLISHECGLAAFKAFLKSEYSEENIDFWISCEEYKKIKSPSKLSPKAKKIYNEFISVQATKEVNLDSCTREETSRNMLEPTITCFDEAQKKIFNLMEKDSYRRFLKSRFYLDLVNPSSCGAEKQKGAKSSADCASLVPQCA
hERG ctr: hERG channel inhibition, counter-screen for Kir2.1 inhibitor project, cell-based, thallium flux; shares compounds with Kir21 inh; hERG-expressing cells; inhibition, % at 10 µM; 20% of 320 active; AID 2236, 2010;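 note: host cells are CHO cells stably expressing hERG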
KCNK9 spec: KCNK9 channel inhibition, selectivity assay for Kir2.1 inhibitor project, cell-based; shares compounds with Kir21 inh; KCNK9-expressing cells, ion flux inhibition; inhibition, % at 10 µM; 5% of 320 active; AID 2329, 2010
Kir21 ephys inh: mouse Kir2.1 channel blockers, Kir2.1 inhibitor project, cell-based, secondary, automated electrophysiology; shares compounds with Kir21 inh; Kir2.1 cells, automated patch-clamp current inhibition; inhibition, % at 25 µM; 71% of 320 active; AID 463252, 2010
RGS4 activ val: reduced carbachol calcium response, RGS4-induced M3R cells, confirmation, RGS4 activator project, cell-based, HEK293 M3R/RGS4 inducible, calcium flux, duplicate | inhibition, % at 10 µM | AID 602282, 2012 | shares compounds with RGS4 act | 89% of 1,100 active | carbachol calcium flux Fluo4;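 active = inhibition above 3 SD of the buffer control wells, cut at about 41% in these data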;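 note: signal is the integrated peak-minus-minimum Fluo4 fluorescence over baseline ratio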
RGS4 act ctr: counter-screen for RGS4 activators: effect in non-induced cells; HEK293 M3R non-induced RGS4, Fluo4 calcium flux; after carbachol challenge at its EC90; 82% of 1,100 active; shares compounds with RGS4 act; inhibition, % at 10 µM;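 active = inhibition exceeding 3 SD of buffer-only control wells, cut at about 26% in these data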;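 note: percent drop in integrated peak-minus-baseline over baseline Fluo4 ratio after carbachol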
* marks the source's active call; other numbers are inactive results; i = inactive. Unless noted, the rule behind the calls is not given here.

SMILES	MrgX1 allo act	MrgX1 agonist	Kir21 inh	MrgX1 antag	RGS4 act	RGS4 inh	others
CCC(CO)(C(=O)OC1C[N+]2(C)CCC1CC2)c1ccccc1 (stereo not given)	i	i	-1.3	i	-8.9*	i
CCCCCSc1cc(OC)c(CCN(C)C)cc1OC	i	i	-6.3*	i	-7.7*	i	hERG ctr=57%*;KCNK9 spec=i;Kir21 ephys inh=56%*
Cc1ccc(C2(O)CC(C)N(C)CC2C)cc1 (stereo not given)	i	i	0.32	i	i	i
CCc1ccc(CNCCc2c[nH]c3ccccc23)cc1	i	i	-15*	i	i	i	hERG ctr=53%*;KCNK9 spec=i;Kir21 ephys inh=60%*
CN1CC(C(=O)c2ccc(Cl)cc2)C(c2ccc(Cl)cc2Cl)C1 (stereo not given)	i	i	-5*	i	i	i
Fc1ccc(C(OCCN2CCCC2)c2ccc(F)cc2)cc1	i	i	-2.9	i	-9.3*	i	RGS4 activ val=88*;RGS4 act ctr=37*
COc1cc(OC)c(OC)cc1CNC(C)C(O)c1ccccc1 (stereo not given)	i	i	0.21	i	i	i
CCc1ccc(NP(=O)(Oc2ccccc2F)Oc2ccccc2F)cc1	i	i	1.4	i	i	i
COC(=O)C1=C(c2cc3ccccc3s2)C[C@@H]2CC[C@H]1N2C(=O)NCc1ccc(C(F)(F)F)cc1	i	i	-0.61	i	i	i
CSc1ncc(CN2CCCC(C(=O)c3cccc(Cl)c3)C2)cn1 (stereo not given)	i	i	0.14	i	i	i
O=S(=O)(c1ccc(O)cc1)c1ccc(O)cc1	i	i	-0.25	i	i	i
CN1CCC(O)(c2ccc(Cl)cc2)C(C(=O)c2ccc(Cl)cc2)C1 (stereo not given)	i	i	-3.4	i	-9.6*	i	RGS4 activ val=94*;RGS4 act ctr=66*
CN(C)c1ccc(P(=S)(N(C)C)N(C)C)cc1	i	i	0.01	i	i	i
COc1ccc(C(=O)C2CCCN(Cc3ccon3)C2)c(OC)c1 (stereo not given)	i	i	-1.3	i	i	i
Cc1ccccc1C(O)(Cc1ccccc1)C1CN2CCC1CC2 (stereo not given)	i	i	-3.3	i	-8.2*	i	RGS4 activ val=92*;RGS4 act ctr=88*
C=CCC1(Nc2ccccc2)CC(C)N(C)CC1C (stereo not given)	i	i	2.5	i	-7.7*	i	RGS4 activ val=59*;RGS4 act ctr=84*
CCOC(=O)c1ccccc1C(=O)OCC	i	i	-0.2	i	i	i
